Data on 70 molecules can be found in ChEMBL document CHEMBL4513216, “Probing the Open Global Health Chemical Diversity Library for Multistage-Active Starting Points for Next-Generation Antimalarials” (ACS Infect Dis, 2020).

The data set in a line: Toxicity liver stage against HepG2, at 10uM. Particulars: human, HepG2-A16-CD81EGFP cells; read-out: INHIBITION
Also on record: test concentration 10 uM, cell line HepG2-A16-CD81EGFP. The data set is classed as cell-based. In short, it runs like this:
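Uninfected HepG2-A16-CD81EGFP cells, 3 × 10^3 per well, 1536-well, plated on prespotted compound at 10 μM final, parasite-free screening media added to match infected plates; puromycin 10 μM positive, DMSO 0.5% negative; run in parallel with 48 h PbLuc assay at 37 °C, 5% CO2; viability by CellTiter-Glo luminescence, normalized to controls.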
As to `Cc1ccccc1C(=O)NC(C)CN1CCOC1=O` (stereo not given), the cytotoxicity at 10 µM was determined as 4.33%.

Consider `COc1ccccc1C1SCC(=O)Nc2c1c(=O)[nH]n2C1CCOCC1` (stereo not given), for which the cytotoxicity at 10 µM is -5.43%.

Consider `O=C(CSc1nc2c(cnn2CCO)c(=O)[nH]1)NC1CCCCC1`, for which the cytotoxicity at 10 µM was -8.07%.

`O=C(Nc1nc2c(s1)CN(S(=O)(=O)C1CC1)CC2)c1ccccn1`: the cytotoxicity at 10 µM is -5.46%.

On to `COCCNC(=O)c1ccnn1-c1ccc2ccccn12`, for which the cytotoxicity at 10 µM was determined as 8.28%.

Regarding `COc1cccc(-c2cnc3n2CCC32CCN(S(C)(=O)=O)CC2)c1`, the cytotoxicity at 10 µM is -2.2%.

Turning to `O=C(C1CC(F)(F)C1)N1CC[C@H]2OCC[C@@]2(COCC2CC2)C1`, the cytotoxicity at 10 µM was -3.09%.

On to `Cc1ccccc1C(=O)N1C[C@@H]2C[C@@H](C)O[C@@H]2C1`, for which the cytotoxicity at 10 µM was found to be 0.995%.

With `Cn1cc(CN2CCCn3cnc(COCc4ccco4)c3C2)cn1`, the cytotoxicity at 10 µM came out at 7.61%.

Regarding `CC(CN(C)C)Nc1nc(O)cc(Cc2ccccc2F)n1` (stereo not given), the cytotoxicity at 10 µM turned out to be 13.2%.

Turning to `O[C@@H]1C[C@H]2CN(Cc3ccsc3)[C@@H](Cc3ccccc3)CN2C1`, the cytotoxicity at 10 µM was -2.13%.

On to `CCC1c2ccc(C)n2CCN1C(=O)Cn1cnc2sc(C)cc2c1=O` (stereo not given), for which the cytotoxicity at 10 µM stood at 6.09%.

With `CC(=O)N1CCC(C(=O)c2cc(C)cnc2N)CC1`, the cytotoxicity at 10 µM is -0.0531%.

Take `O=S(=O)(NCCCn1cccn1)c1ccc2c(c1)CCC2`: the cytotoxicity at 10 µM was -4.59%.

Regarding `CN(Cc1ccco1)C(=O)CN1C(=O)c2cc(Cl)c(Cl)cc2C1=O`, the cytotoxicity at 10 µM worked out at 1.11%.

On to `COCc1noc(Cn2c(C3CC3)nc3ccccc32)n1`, for which the cytotoxicity at 10 µM came out at 13.2%.

Regarding `COc1ccc(C(C)NCc2nnc(C)s2)cc1F` (stereo not given), the cytotoxicity at 10 µM was -19.8%.

On to `COC(=O)C1CN(Cc2ccc(-c3ccncc3)cc2F)C[C@@H](C)O1` (stereo not given in full), for which the cytotoxicity at 10 µM was found to be 1.63%.

Consider `CCc1nsc(N2CCCN(CC(=O)N(C)C3CC3)CC2)n1`, for which the cytotoxicity at 10 µM is -9.43%.

`CCc1ccc(C(COC)NC(=O)c2ccc(C(N)=O)cc2)o1` (stereo not given): the cytotoxicity at 10 µM was -2.65%.

With `CC(C)c1nccn1C1CCCN(C(=O)c2ccc(=O)n(C)n2)C1` (stereo not given), the cytotoxicity at 10 µM is 7.8%.

On to `CN(Cc1nnc(C2CC2)n1C)C1CCN(CCS(C)(=O)=O)C1` (stereo not given), for which the cytotoxicity at 10 µM came to 0.918%.

Consider `Cc1cc(C(=O)N2CCCN(Cc3cnn(C(C)C)c3)CC2)no1`, for which the cytotoxicity at 10 µM was found to be 0.243%.

As for `Cc1cnn(-c2cccc(N3CCCCC3)n2)c1`, the cytotoxicity at 10 µM is 0.247%.

As to `CSc1ccc(NC(=O)Cc2cccc(O)c2)nc1`, the cytotoxicity at 10 µM is -4.3%.

As for `CN(C(=O)c1ccco1)C1CCC(NC(=O)OC(C)(C)C)CC1` (stereo not given), the cytotoxicity at 10 µM was found to be 8.12%.

Turning to `CN1CCN(c2ccccc2NC(=O)NCC[S+](C)[O-])CC1` (stereo not given), the cytotoxicity at 10 µM is -2.41%.

Consider `Cc1cccc2c1NC(c1cnc(C3CCC3)s1)NC2=O` (stereo not given), for which the cytotoxicity at 10 µM is 5.11%.

Consider `COCCOCCCNC(=O)c1cc(Cl)cc2cccnc12`, for which the cytotoxicity at 10 µM was determined as 32.6%.

For `COc1cc(N2CC[C@@H]3OCCN(C)[C@H]3CC2)ncn1`, the cytotoxicity at 10 µM was -96.6%.

Consider `O=C(c1ccoc1)N1CCO[C@@H]2CNC[C@@H]21`, for which the cytotoxicity at 10 µM is -99.9%.

For `O=C(c1ccno1)N1CC[C@@H]2CN(C3CCOCC3)CCO[C@@H]2C1`, the cytotoxicity at 10 µM is -102%.

As to `O=C(Cc1ccsc1)N1C[C@@H]2COC[C@]2(COc2cccnc2)C1`, the cytotoxicity at 10 µM was -99.3%.

For the molecule `Cc1occc1C(=O)N1CCn2c(COCC3CC3)cnc2C1C` (stereo not given), the cytotoxicity at 10 µM was determined as 7.02%.

In the case of `CC1c2ncc(COCC3CC3)n2CCN1C(=O)c1ccnn1C` (stereo not given), the cytotoxicity at 10 µM amounted to 4.68%.

Regarding `Cn1cc(-c2nnn3c2COC(CNCc2ccncc2)C3)cn1` (stereo not given), the cytotoxicity at 10 µM was 0.887%.

As to `Cc1nc(CN(C)CC2CCCN(CCc3ccc(Cl)cc3)C2)n(C)n1` (stereo not given), the cytotoxicity at 10 µM is 4.44%.

Take `Cc1nccc(N[C@H]2CN(CCS(C)(=O)=O)C[C@@H]2C2CC2)n1`: the cytotoxicity at 10 µM stood at 0.34%.

As to `COCCn1cnnc1Cn1ccnc1-c1ccsc1`, the cytotoxicity at 10 µM was determined as 8.61%.

On to `Cc1noc(C)c1-c1n[nH]c2c1CN(S(=O)(=O)c1ccsc1)CC2`, for which the cytotoxicity at 10 µM stood at 5.6%.

With `Cc1cc(C(=O)N2CCC(CCn3cccn3)CC2)c(C)o1`, the cytotoxicity at 10 µM was -5.27%.

Turning to `CC(C)[C@@H]1CN(C(=O)C2(c3ccccc3)CCN(C)CC2)C[C@H]1N(C)C`, the cytotoxicity at 10 µM is -32%.

Regarding `Cc1ccc(C2(CN3CCN(c4ncccn4)CC3)CCNCC2)nc1`, the cytotoxicity at 10 µM was -10.1%.

With `Cc1cc2nc(C(C)C)cc(NCCc3cccn3C)n2n1`, the cytotoxicity at 10 µM worked out at 0.407%.

On to `CCOCC(C)(C)NC(=O)Nc1cc(F)ccc1OC`, for which the cytotoxicity at 10 µM is -3.12%.

As to `O[C@@H]1CN(c2nc3ccccc3o2)CC[C@H]1c1ccc2c(c1)OCO2`, the cytotoxicity at 10 µM amounted to 5.36%.

As to `Cc1cc(C(=O)N2CCC(n3cc(CO)nn3)CC2)ccc1F`, the cytotoxicity at 10 µM is -4.73%.

As for `Cc1ccsc1C(=O)NCc1ccnc(OCC(F)(F)F)c1`, the cytotoxicity at 10 µM is -6.19%.

Turning to `CC(O)CNC(=O)NCc1ccc(N2CCNC(=O)C2)cc1` (stereo not given), the cytotoxicity at 10 µM was -7.23%.

Regarding `CCC(CNC(=O)Nc1cnn(CC)c1)N1CCCC1` (stereo not given), the cytotoxicity at 10 µM was -1.47%.

In the case of `CN1CCOC(CNCCc2ccccn2)C1` (stereo not given), the cytotoxicity at 10 µM is -4.77%.

As for `Cc1nc(C)n(CC2CCCN2Cc2nc3ccccc3nc2C)n1` (stereo not given), the cytotoxicity at 10 µM is 6.21%.

Regarding `Cc1ccc(-c2nc(CN3CCC(C(=O)N(C)C)CC3)cs2)o1`, the cytotoxicity at 10 µM was 1.32%.

As for `CC(=O)Nc1nc(CN2CCCC2Cn2cc(C)cn2)cs1` (stereo not given), the cytotoxicity at 10 µM was 3.22%.

Take `CC(C)C(=O)N1CCC2(CC1)NC(=O)c1ccccc12`: the cytotoxicity at 10 µM was -0.787%.

`CC(C)N(C(=O)Cn1c(-c2ccco2)cc2cccnc21)C(C)C`: the cytotoxicity at 10 µM is -4.32%.

For `CC(C)CNC(=O)N1CCC2(CC1)OC(C(N)=O)Cn1ccnc12` (stereo not given), the cytotoxicity at 10 µM was -103%.

In the case of `CO[C@@H]1CCN(S(=O)(=O)c2cn(C)cn2)[C@H]1Cc1ccncc1`, the cytotoxicity at 10 µM amounted to 4.05%.

Consider `CCCC(N)CNS(=O)(=O)Cc1cccc(C#N)c1` (stereo not given), for which the cytotoxicity at 10 µM came out at 6.13%.

For the molecule `O=C([C@H]1CN(Cc2ccoc2)C[C@H]2OCC[C@@H]12)N1CCCCO1`, the cytotoxicity at 10 µM was determined as 7.86%.

Regarding `COc1ccc([C@@H]2CN(Cc3ccncc3)C[C@H]2c2cc[nH]n2)cc1`, the cytotoxicity at 10 µM was -4.96%.

Consider `Cc1ccc(CN2CCOC3(CCN(C(=O)C4CCOC4)CC3)C2)cc1` (stereo not given), for which the cytotoxicity at 10 µM is 0.933%.

As for `CC(C)C(=O)N1CCc2onc(C(=O)NCCN(C)C)c2C1`, the cytotoxicity at 10 µM turned out to be 5.56%.

Regarding `CN(C)C(=O)COCc1nnc2n1CCN(Cc1ccsc1)C2`, the cytotoxicity at 10 µM is 7.16%.

For `Cc1ccc(C(=O)N2CCn3c(COCC4CC4)cnc3C2C)nc1` (stereo not given), the cytotoxicity at 10 µM was determined as 3.58%.

With `CN(C)C(=O)[C@@H]1CC[C@@H]2[C@@H](CCN2Cc2ccccn2)O1`, the cytotoxicity at 10 µM was -3.55%.

As for `CN(Cc1cccs1)C1CCC[C@@H]2CN(C(N)=O)C[C@H]12` (stereo not given in full), the cytotoxicity at 10 µM was 18.6%.

Turning to `O=C(Cc1cccc(F)c1)N1CCN2C[C@H](Oc3cncnc3)C[C@H]2C1`, the cytotoxicity at 10 µM is 6.1%.

As to `O=C(CC1[C@H]2CN(C(=O)Cc3ccccn3)C[C@@H]12)Nc1cccnc1` (stereo not given in full), the cytotoxicity at 10 µM came out at 10.1%.

As to `C=c1nc(NC)sc1=C1NC(c2c(C)ncc3c2CCNC3)=NO1`, the cytotoxicity at 10 µM came to 1.67%.
